Paper PMC8929370 (Pharmacology Research & Perspectives, 2022)

Assays:
human CB1 [1] = target: T1, human CB1 (Homo sapiens, UniProt P21554); assay: Inhibition of FSK-stimulated cAMP; format: cell-based; details: for Emax: HEK293, read-out: E MAX (±SEM), %; for Rank order efficacy: cAMP inhibition efficacy ranking
human CB1 [2] = target: T1, human CB1; assay: [35S]GTPγS binding in P2 membranes of HEK293 cells expressing hCB1; format: biochemical; details: for Rank order efficacy: [35S]-GTPγS efficacy ranking; for Emax: read-out: E MAX (±SEM), %
human CB1 [3] = target: T1, human CB1; assay: Phospho-ERK AlphaLISA assay in 3HA-hCB1 HEK cells; format: cell-based; details: 10 µM alone
Procedure, shortened: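 3HA-hCB1 HEK cells were plated at 2.5e4/well on poly-D-lysine-coated plates and serum-starved overnight after ~24 h in serum-free high-glucose DMEM with 1 mg/ml BSA. Drugs were made at 2x, prewarmed and dispensed in a 37°C waterbath, staggered so all stimulations ended together. The time course used 31.6 µM. Cells were lysed on ice and pERK read by AlphaLISA SureFire Ultra, in technical duplicate or quadruplicate.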

[4] = target: human CB1 (hCB1) receptor (Homo sapiens, UniProt P21554); format: binding; details: for Rank order (affinity): rank of pKi among EG-018 and 13 analogues
human CB1 (hCB1) receptor, sequence (P21554 whole entry): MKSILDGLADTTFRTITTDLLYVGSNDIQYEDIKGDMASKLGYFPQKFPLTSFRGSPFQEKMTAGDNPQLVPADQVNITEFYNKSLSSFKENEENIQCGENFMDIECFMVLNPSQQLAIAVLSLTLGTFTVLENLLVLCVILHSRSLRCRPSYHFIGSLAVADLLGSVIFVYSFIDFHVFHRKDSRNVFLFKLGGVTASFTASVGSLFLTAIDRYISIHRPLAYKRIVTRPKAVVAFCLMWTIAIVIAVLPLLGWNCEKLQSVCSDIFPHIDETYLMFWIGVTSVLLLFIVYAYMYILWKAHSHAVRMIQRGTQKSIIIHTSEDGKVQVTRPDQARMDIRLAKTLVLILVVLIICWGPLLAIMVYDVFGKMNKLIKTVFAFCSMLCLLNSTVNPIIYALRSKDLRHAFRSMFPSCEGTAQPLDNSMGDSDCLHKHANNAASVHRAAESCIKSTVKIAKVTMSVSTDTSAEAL

T1 sequence (P21554 whole entry): as above

| SMILES | EC50 (human CB1 [1]) [µM] | right-shift in the potency of the CP55940 response (cAMP) (human CB1 [1]; 10 µM antagonist, E MAX not reduced) | Emax (human CB1 [1]) [%] | Rank order efficacy (human CB1 [1]) | EC50 (human CB1 [2]) [µM] | Rank order efficacy (human CB1 [2]) | Emax (human CB1 [2]) [%] | agonist response in pERK by compound alone (human CB1 [3]) | Ki [4] [µM] | Rank order (affinity) [4] | inverse agonism in cAMP assay (human CB1 [1]; concentration-response, compared to SR141716A) |
| --- | --- | --- | --- | --- | --- | --- | --- | --- | --- | --- | --- |
| O=C(c1ccc2c(c1)c1ccccc1n2CCN1CCOCC1)c1ccnc2ccccc12 [Compound 157, (9-(2-(Morpholin-4-yl)ethyl)-9H-carbazol-3-yl)(quinoline-4-yl)methanone] | 0.0912 | approximately 1 log unit | 13.1 | 14 | 0.257 | 10 | 88.2 | not driving an agonist response in pERK | 0.589 | 13 |  |
| O=C(c1ccc2c(c1)c1ccccc1n2CCCCCO)c1cccc2ccccc12 [Compound 045] | 0.148 |  | 34.9 | 9 | 0.257 | 12 | 81.9 |  | 0.166 | 9 |  |
| O=C(NN1CCCCC1)c1nn(-c2ccc(Cl)cc2Cl)c2c1CCCc1cc(Cl)ccc1-2 [NESS‐0327, reference compound] |  |  |  |  |  |  |  |  |  |  | approximately equivalent inverse agonism to SR141716A |
| O=C(c1ccc2c(c1)c1ccccc1n2CCN1CCOCC1)c1cc2ccccc2o1 [Compound 146, 1-Benzofuran-2-yl(9-(2-(morpholin-4-yl)ethyl)-9H-carbazol-3-yl)methanone] | 0.355 |  | 38.5 | 8 |  |  |  |  | 0.295 | 11 |  |
| Cc1ccc(C(=O)c2ccc3c(c2)c2ccccc2n3CCN2CCOCC2)c2ccccc12 [Compound 141, (9-(2-(Morpholin-4-yl)ethyl)-9H-carbazol-3-yl)(4-methylnaphthalen-1-yl)methanone] | 0.0832 |  | 38.7 | 7 | 0.355 | 8 | 106 |  | 0.148 | 8 |  |
| O=C(c1ccc2c(c1)c1ccccc1n2CCN1CCOCC1)c1cc2ccccc2[nH]1 [Compound 142, (9-(2-(Morpholin-4-yl)ethyl)-9H-carbazol-3-yl)(1H-indol-2-yl)methanone] | 1.2 |  | 31.5 | 13 | 6.17 | 6 | 123 |  |  | 14 |  |
